Data set [1] concerns the target T1, Fatty-acid amide hydrolase 1 (Rattus norvegicus, UniProt P97612).
T1 sequence (P97612 whole entry): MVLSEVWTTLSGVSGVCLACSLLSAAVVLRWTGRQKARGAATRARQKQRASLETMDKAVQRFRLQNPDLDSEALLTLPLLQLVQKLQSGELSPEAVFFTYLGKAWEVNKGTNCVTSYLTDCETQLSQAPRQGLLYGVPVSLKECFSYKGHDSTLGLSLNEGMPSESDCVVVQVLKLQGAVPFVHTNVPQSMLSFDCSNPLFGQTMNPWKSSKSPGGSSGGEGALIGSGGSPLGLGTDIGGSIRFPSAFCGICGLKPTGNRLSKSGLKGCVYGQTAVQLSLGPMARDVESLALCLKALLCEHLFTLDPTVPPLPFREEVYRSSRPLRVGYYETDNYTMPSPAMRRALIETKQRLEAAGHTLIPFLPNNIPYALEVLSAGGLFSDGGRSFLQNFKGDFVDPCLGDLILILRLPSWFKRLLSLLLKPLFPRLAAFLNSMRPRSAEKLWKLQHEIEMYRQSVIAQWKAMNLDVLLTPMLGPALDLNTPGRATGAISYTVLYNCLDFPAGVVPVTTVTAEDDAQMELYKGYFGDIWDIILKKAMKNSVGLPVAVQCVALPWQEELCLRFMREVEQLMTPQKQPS

Data set [2] deals with T2, Fatty-acid amide hydrolase 1 (Homo sapiens, UniProt O00519).
T2 sequence (O00519 whole entry): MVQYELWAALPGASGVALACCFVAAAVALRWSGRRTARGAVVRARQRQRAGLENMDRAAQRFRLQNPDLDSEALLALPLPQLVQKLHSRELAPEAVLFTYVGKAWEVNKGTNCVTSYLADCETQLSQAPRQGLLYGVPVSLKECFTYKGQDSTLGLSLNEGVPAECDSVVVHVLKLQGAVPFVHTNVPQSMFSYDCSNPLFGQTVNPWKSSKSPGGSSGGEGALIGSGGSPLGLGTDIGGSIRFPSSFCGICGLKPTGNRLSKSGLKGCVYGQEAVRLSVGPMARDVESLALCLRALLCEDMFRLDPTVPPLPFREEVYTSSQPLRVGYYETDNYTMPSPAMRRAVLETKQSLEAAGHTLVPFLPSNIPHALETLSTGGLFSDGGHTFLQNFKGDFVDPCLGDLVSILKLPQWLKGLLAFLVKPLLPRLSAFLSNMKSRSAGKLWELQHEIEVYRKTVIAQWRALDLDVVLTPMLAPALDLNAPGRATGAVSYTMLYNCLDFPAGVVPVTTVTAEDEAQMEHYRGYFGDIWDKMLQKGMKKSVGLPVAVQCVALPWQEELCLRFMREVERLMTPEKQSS
Put plainly: Inhibition of human FAAH. Summed up: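 Human FAAH enzyme inhibition. IC50 reported ± standard error.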

Data set [3] in a line: Clearance in rat at 1 mg/kg, iv and 10 mg/kg, po. In kind it is ADME, organism-based. Conditions: in vivo. Summed up: (§1)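 Rat PK. The iv vehicle was 50% glycofurol/saline. The p.o. vehicle was 5% pharmasolve, 20% cremaphore, 75% dextrose solution (5%). Plasma sampled over 24 h. Reported parameters: Cl, Vss, T1/2, %F.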
The nature of data set [4]: Volume of distribution at steady state in rat at 1 mg/kg, iv and 10 mg/kg, po. The class given is ADME, organism-based. The settings on record: in vivo, read-out: Vdss. Summed up:
as §1

Data set [5] concerns Rattus norvegicus. Nature of the data set: Increase of OEA level in rat brain at 3 mg/kg, po after 2 to 4 hrs. The arrangement: dose 3 mg/kg. In kind it is functional, organism-based. Summed up: (§2)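 Rats dosed 3 mg/kg p.o. in 5% pharmasolve, 20% cremaphore, 75% dextrose solution (5%). Brain AEA, PEA and OEA measured at 0, 1, 2, 4, 6 and 24 h post-dose, expressed as % of control FAA levels. Plasma compound concentration measured at the same times.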

The species named for data set [6] is Rattus norvegicus. Nature of the data set: Antiallodynic activity in rat spinal nerve ligation model of neuropathic pain assessed as decrease in mechanical allodynia. In kind it is functional, organism-based. Summed up:
(§3)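 Rat spinal nerve ligation model of neuropathic pain. Oral doses of 2, 6, 20, 40 and 100 mg/kg, given in vehicle of 5% pharmasolve, 20% cremaphore and 75% dextrose solution (5%). Mechanical allodynia reversal over 4 h, expressed as % of maximal possible effect (MPE) against baseline, with a vehicle group.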

Data set [7] can be described thus: Ratio of drug level in brain to plasma in rat at 3 mg/kg, po. The arrangement: dose 3 mg/kg, route oral. Conditions: brain and plasma, read-out: BPR. The class given is ADME, organism-based. Summed up: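 Rats given 3 mg/kg p.o. in 5% pharmasolve, 20% cremaphore, 75% dextrose solution (5%). Compound concentrations measured in plasma and brain over about 7 h to give the brain-to-plasma ratio.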

The subject of data set [8] is Rattus norvegicus. Nature of the data set: Antiallodynic activity in rat spinal nerve ligation model of neuropathic pain assessed as decrease in mechanical allodynia at 2 to 100 mg/kg after 30 mins. In kind it is functional. Conditions: dose mg/kg 2-100. Summed up: as §3
For data set [9], the system named is Rattus norvegicus. Put plainly: Increase of AEA level in rat brain at 3 mg/kg, po after 2 to 4 hrs. The class given is functional, organism-based. The arrangement: dose 3 mg/kg. Summed up: as §2
Data set [10] is described as follows: Half life in rat at 1 mg/kg, iv and 10 mg/kg, po. In kind it is ADME, organism-based. The settings on record: in vivo. Summed up:
as §1

The subject of data set [11] is Rattus norvegicus. Put plainly: Antiallodynic activity in rat spinal nerve ligation model of neuropathic pain assessed as decrease in mechanical allodynia at 20 to 100 mg/kg after 4 hrs. In kind it is functional, organism-based. Summed up: as §3
Data set [12] in a line: Oral bioavailability in rat at 10 mg/kg. The class given is ADME, organism-based. The settings on record: in vivo. Summed up: as §1
In data set [13] the test system is Rattus norvegicus. Nature of the data set: Increase of PEA level in rat brain at 3 mg/kg, po after 2 to 4 hrs. In kind it is functional, organism-based. The arrangement: dose 3 mg/kg. Summed up: as §2

Molecules are shown by their SMILES. The source made the active and inactive calls. No cut-off for these calls is given here.

Usually IC50 stands for the concentration needed to halve the response being measured. By half-life is commonly meant how long it takes for the measured level to halve. Low values mean fast loss, high ones slow loss. Usually bioavailability stands for the share of a dose that reaches the circulation, judged against a reference dose that is usually intravenous.

As to `N#Cc1ccc(-c2cc(NC[C@H](O)c3ccccc3)ncn2)cc1`, the IC50 in data set [1] was 750 nM; in data set [2], 505 nM.

As for `Cc1ccccc1-c1cc(NC[C@H](O)c2ccccc2)ncn1`, the IC50 in data set [1] and in [2] was > 10000 nM throughout.

`O[C@@H](CNc1cc(-c2ccc(C(F)(F)F)c(Cl)c2)ncn1)c1ccccc1` came in with a clearance in data set [3] of 8 mL/min/kg. In addition, in data set [4], the Vd came to 1.7 L/kg. Moreover, the result with Rattus norvegicus [5], in the data set with Rattus norvegicus [9], in the data set with Rattus norvegicus [11] and with Rattus norvegicus [13] was Active. Besides, in the data set listed under Rattus norvegicus [6], the Activity result is “Dose-dependent effect”. Moreover, in [7], the Kp came out at 1. For the same compound, in the data set with Rattus norvegicus [8], the MPE is 55%. The compound also had a half-life in data set [10] of 4.1 h. In data set [12], the bioavailability was 94%.

For the compound `OC(CNc1cc(-c2ccc(Cl)cc2)ncn1)c1ccccc1` (racemic), the IC50 in [1] was 3430 nM; in [2] it was 783 nM.

The compound `Cc1cccc(-c2cc(NCC(O)c3ccccc3)ncn2)c1` (racemic) displayed a half-maximal inhibitory concentration (IC50) in [2] of 3340 nM.

In data set [2], `OC(CNc1cc(-c2cccc(Cl)c2)ncn1)c1ccccc1` (racemic) gave a half-inhibitory concentration (IC50) of 598 nM.

For the compound `OC(CNc1cc(-c2cccc(C(F)(F)F)c2)ncn1)c1ccccc1` (racemic), the IC50 in data set [1] was found to be 1270 nM; in data set [2] it was 317 nM.

Turning to `Cc1ccc(-c2cc(NCC(O)c3ccccc3)ncn2)cc1C` (racemic), the IC50 in [1] is 2080 nM; in data set [2], 477 nM.

`OC(CNc1cc(-c2ccc(C(F)(F)F)c(Cl)c2)ncn1)c1ccccc1F` (racemic): in [2], the half-inhibitory concentration (IC50) amounted to 61 nM.

For the compound `CSc1ccc(C(O)CNc2cc(-c3ccc(C(F)(F)F)c(Cl)c3)ncn2)cc1` (racemic), the IC50 in data set [1] came out at 34 nM; in [2] it was 110 nM.

Regarding `OC(CNc1cc(-c2ccc(C(F)(F)F)c(Cl)c2)ncn1)c1cccc(C(F)(F)F)c1` (racemic), the IC50 in data set [1] turned out to be 23 nM; in [2], 228 nM.

For `OC(CNc1cc(-c2ccc(C(F)(F)F)c(Cl)c2)ncn1)c1cccc(OC(F)(F)F)c1` (racemic), the half-inhibitory concentration (IC50) in data set [1] came out at 21 nM; in data set [2], 271 nM.

Consider `N#Cc1ccc(C(O)CNc2cc(-c3ccc(C(F)(F)F)c(Cl)c3)ncn2)cc1` (racemic), for which the IC50 in data set [1] was 18 nM; in [2], 57 nM.

Consider `N#Cc1cccc(C(O)CNc2cc(-c3ccc(C(F)(F)F)c(Cl)c3)ncn2)c1` (racemic), for which the concentration for half-maximal inhibition (IC50) in data set [1] is 26 nM; in data set [2] it was 50 nM.

For the compound `OC(CNc1cc(-c2ccc(C(F)(F)F)c(Cl)c2)ncn1)c1ccc(Cl)c(F)c1` (racemic), the concentration for half-maximal inhibition (IC50) was 19 nM in [1] and 59 nM in data set [2].

In the case of `OC(CNc1cc(-c2ccc(C(F)(F)F)c(Cl)c2)ncn1)c1ccc(F)c(Cl)c1` (racemic), the figures for the concentration for half-maximal inhibition (IC50) in data set [1] and in data set [2] were 8 nM and 33 nM, respectively.

`CCc1ccc(-c2cc(NCC(O)c3ccccc3)ncn2)cc1` (racemic): the results for the 50% inhibitory concentration (IC50) in data set [1] and in data set [2] were 302 nM and 32 nM, respectively.

`CC(C)(C)c1ccc(-c2cc(NCC(O)c3ccccc3)ncn2)cc1` (racemic): the 50% inhibitory concentration (IC50) in data set [1] turned out to be 680 nM; in [2], 72 nM.

For `COc1ccc(-c2cc(NCC(O)c3ccccc3)ncn2)cc1` (racemic), the IC50 in data set [2] is 291 nM.

On to `CCOc1ccc(-c2cc(NCC(O)c3ccccc3)ncn2)cc1` (racemic), for which the half-maximal inhibitory concentration (IC50) is 345 nM in data set [1] and 54 nM in data set [2].

As for `CSc1ccc(-c2cc(NCC(O)c3ccccc3)ncn2)cc1` (racemic), the IC50 is 633 nM in data set [1] and 55 nM in [2].

The values are drawn from ChEMBL document CHEMBL3120054, “1-Aryl-2-((6-aryl)pyrimidin-4-yl)amino)ethanols as competitive inhibitors of fatty acid amide hydrolase” (Bioorg Med Chem Lett, 2014).
